Measured values reported in ChEMBL document CHEMBL1165913, “Repairing faulty genes by aminoglycosides: development of new derivatives of geneticin (G418) with enhanced suppression of diseases-causing nonsense mutations” (Bioorg Med Chem, 2010).
≈ marks a conversion by molar mass, not a printed value. Calls of active or inactive are those of the source. The rule behind the calls is not given here.

Tests used:
Ribosome [1] = assay: Induction of ribosome to readthrough in-frame UGA codon of renilla/firefly PCDH15 R245X nonsense mutant gene transfected in rabbit reticulocyte assessed as reduction in overall translation at 5 to 20 uM […] dual-luciferase reporter gene assay; format: subcellular; conditions: Oryctolagus cuniculus
Ribosome [2] = assay: Induction of ribosome to readthrough in-frame UGA codon of renilla/firefly CFTR G542X nonsense mutant gene transfected in rabbit reticulocyte assessed as reduction in overall translation at 5 to 20 uM […] dual-luciferase reporter gene assay; format: subcellular; conditions: Oryctolagus cuniculus
Ribosome [3] = assay: Induction of ribosome to readthrough in-frame UGA codon of renilla/firefly CFTR W1282X nonsense mutant gene transfected in rabbit reticulocyte assessed as reduction in overall translation at 5 to 20 uM […] dual-luciferase reporter gene assay; format: subcellular; conditions: Oryctolagus cuniculus
Ribosome [4] = assay: Induction of ribosome to readthrough in-frame UGA codon associated with renilla/firefly dystrophin R3381X nonsense mutant gene transfected in rabbit reticulocyte assessed as reduction in overall translation at 5 to 20 uM […] dual-luciferase reporter gene assay; format: subcellular; conditions: Oryctolagus cuniculus
Ribosome [5] = assay: Induction of ribosome to readthrough in-frame UAG codon of renilla/firefly IDUA Q70X nonsense mutant gene transfected in rabbit reticulocyte assessed as reduction in overall translation at 5 to 20 uM […] dual-luciferase reporter gene assay; format: subcellular; conditions: Oryctolagus cuniculus
Ribosome [6] = assay: Induction of ribosome to readthrough in-frame UGA codon of renilla/firefly PCDH15 R3X nonsense mutant gene transfected in HEK293 cells assessed as reduction in overall translation at 1 to 2 mM after 6 hrs dual-luciferase reporter gene assay; format: subcellular; conditions: Homo sapiens
Ribosome [7] = assay: Induction of ribosome to readthrough in-frame UAG codon of renilla/firefly IDUA Q70X nonsense mutant gene transfected in HEK293 cells assessed as reduction in overall translation at 1 to 2 mM after 6 hrs dual-luciferase reporter gene assay; format: subcellular; conditions: Homo sapiens
Ribosome [8] = assay: Induction of ribosome to readthrough in-frame UGA codon of renilla/firefly CFTR W1282X nonsense mutant gene transfected in HEK293 cells assessed as reduction in overall translation at 1 to 2 mM after 6 hrs dual-luciferase reporter gene assay; format: subcellular; conditions: Homo sapiens
[9] = (§1) Cytotoxicity against HEK293 cells after 48 hrs by XTT assay; format: cell-based; conditions: human, HEK293 cells; read-out: LC50
Outline: (§2)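 HEK-293 cells seeded overnight at 5000 cells/well in DMEM with 10% FBS, 1% pen/strep and 1% glutamine. Medium then replaced with antibiotic-free medium, aminoglycoside added at a range of concentrations, and cells incubated 48 h. Read-out by O.D. on a plate reader. Viability is the ratio of living cells treated vs untreated. LC50 fitted from concentration–response curves of at least two independent experiments. Concentrations are given as free amine.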

Bacterial 70S ribosome = assay: Inhibition of ribosomal activity in Escherichia coli strain B assessed as inhibition of translation after 60 mins by coupled transcription/translation assay; format: subcellular
Outline: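 E. coli S30 extract for circular DNA, with pBESTluc plasmid as template. Reactions containing varying aminoglycoside concentrations incubated at 37 °C for 60 min, chilled on ice 5 min, then diluted in tris-phosphate buffer (25 mM, pH 7.8) with DTT, chelator, glycerol, Triton X-100 and BSA. Luciferase luminescence read immediately after reagent addition. IC50 fitted from at least two independent experiments.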

[10] = Inhibition of ribosomal activity in Spodoptera frugiperda Sf21 cells assessed as inhibition of translation after 60 mins by fluorescence assay; format: subcellular, Ribosome
Escherichia coli = assay: Antibacterial activity against Escherichia coli R477-100 by double-microdilution method; format: functional
Outline: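 MIC by two-fold broth microdilution following NCCLS guidance; tested compound started at 384 µg/mL. Each run done in triplicate, with consistent results across three separate experiments.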

Bacillus subtilis = assay: Antibacterial activity against Bacillus subtilis ATCC 6633 by double-microdilution method; format: functional
Outline: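 MIC determined by double-microdilution per NCCLS against Gram-positive B. subtilis ATCC-6633, starting at 384 µg/mL of compound. Run in triplicate (footnote says duplicates); analogous results in three separate experiments.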

[11] = Ratio of gentamicin to compound antitranslational activity against prokaryotic ribosome-mediated translation; format: subcellular
[12] = Ratio of paromomycin to compound antitranslational activity against prokaryotic ribosome-mediated translation; format: subcellular
Ribosome [13] = assay: Induction of ribosome to readthrough in-frame UGA codon of renilla/firefly PCDH15 R3X nonsense mutant gene transfected in rabbit reticulocyte assessed as reduction in overall translation at 5 to 20 uM […] dual-luciferase reporter gene assay; format: subcellular; conditions: Oryctolagus cuniculus
Ribosome [14] = assay: Induction of ribosome to readthrough in-frame renilla/firefly TGA codon transfected in rabbit reticulocyte at 200 to 600 uM after 16 hrs dual-luciferase reporter gene assay; format: subcellular; conditions: Oryctolagus cuniculus
Ribosome [15] = assay: Induction of ribosome to readthrough in-frame renilla/firefly TGA codon transfected in rabbit reticulocyte at 5 to 20 uM after 16 hrs dual-luciferase reporter gene assay; format: subcellular; conditions: Oryctolagus cuniculus
HEK293 [16] = assay: as §1; format: cell-based; conditions: human, hek293, 48 h; read-out: LC50 (the source's name); outline: as §2
[17] = Cytotoxicity against HDF after 72 hrs by XTT assay; format: cell-based; conditions: human
Outline: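 Primary human dermal fibroblasts isolated from adult skin. Handled as in the HEK-293 protocol (overnight seeding, antibiotic-free medium, range of aminoglycoside concentrations), but exposed for 72 h. Viability is the ratio of treated to untreated living cells by O.D. LC50 fitted from concentration–response curves of at least two independent experiments.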

HEK293 [18] = assay: Ratio of geneticin to compound activity for induction of ribosome to readthrough in-frame UGA codon of renilla/firefly CFTR W1282X nonsense mutant gene transfected in HEK293 cells at 0.1 to 0.7 mM after 6 hrs dual-luciferase reporter gene assay; format: subcellular; conditions: Homo sapiens
HEK293 [19] = assay: Ratio of compound LC50 to gentamicin LC50 for HEK293 cells; format: ADME, cell-based; conditions: human
Outline: (§3)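 HEK-293 cells seeded 5000/well overnight in DMEM with 10% FBS, 1% pen/strep, 1% glutamine; medium replaced without antibiotics, aminoglycosides added at varying concentrations for 48 h; OD read on plate reader. Viability as living cells treated versus untreated; LC50 from concentration–response fits of at least two independent experiments; ratios relative to reference drug LC50.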

[20] = Ratio of compound LC50 to geneticin LC50 for HEK293 cells; format: ADME, cell-based; conditions: human; outline: as §3

Row | Compound | inhibition (Ribosome [1]) [%] | inhibition (Ribosome [2]) [%] | inhibition (Ribosome [3]) [%] | inhibition (Ribosome [4]) [%] | inhibition (Ribosome [5]) [%] | CC50 at 48 h [9] [µM] | IC50 (Bacterial 70S ribosome) [µM] | IC50 [10] [µM] | MIC (Escherichia coli) [µM] | MIC (Bacillus subtilis) [µM] | inhibition (Ribosome [13]) [%] | Activity (Ribosome [15]) | further results
1 | NCC[C@H](O)C(=O)N[C@@H]1C[C@H](N)[C@@H](O[C@H]2O[C@H](CO)[C@@H](O)[C@H](O)[C@H]2N)[C@H](O[C@@H]2O[C@H](CN)[C@@H](O)[C@H]2O)[C@H]1O | 10 | 10 | 10 | 10 | 10 | 6100 | 0.16 | 24 | 588 (≈ 327 µg/mL) | 70 (≈ 38.9 µg/mL) | 10 | – | inhibition (Ribosome [6]): Active; inhibition (Ribosome [7]): Active; inhibition (Ribosome [8]): Active; Ratio [11]: 10; Ratio [12]: 10
2 | NCC[C@H](O)C(=O)N[C@@H]1C[C@H](N)[C@@H](O[C@H]2O[C@H](CO)[C@@H](O)[C@H](O)[C@H]2N)[C@H](O)[C@H]1O | – | – | – | – | – | – | – | – | – | – | – | Active | Activity (Ribosome [14]): Active
3 | GENTAMICIN [listing 1 of 2 here] | – | – | – | – | – | – | 0.028 | 62 | – | – | – | – | CC50 (HEK293 [16]): 2500 µM; CC50 ([17]; hdf, 72 h, read-out: LC50 (the source's name)): 3800 µM
4 | C[C@H](O)[C@H]1O[C@H](O[C@H]2[C@H](O[C@@H]3O[C@H](CN)[C@@H](O)[C@H]3O)[C@@H](O)[C@H](NC(=O)[C@@H](O)CCN)C[C@@H]2N)[C@H](N)[C@@H](O)[C@@H]1O | 50 | 50 | 50 | 50 | 50 | 7000 | 0.98 | 2.8 | 556 (≈ 317 µg/mL) | 70 (≈ 39.9 µg/mL) | 50 | – | inhibition (Ribosome [6]): Active; inhibition (Ribosome [7]): Active; inhibition (Ribosome [8]): Active; Ratio (HEK293 [18]): 2; Ratio (HEK293 [19]): 2.8; selectivity ratio [20]: 5
5 | NC[C@H]1O[C@@H](O[C@@H]2[C@@H](O)[C@H](N)C[C@H](N)[C@H]2O[C@H]2O[C@H](CO)[C@@H](O)[C@H](O)[C@H]2N)[C@H](O)[C@@H]1O | 10 | 10 | 10 | 10 | 10 | 21400 | 0.46 | 31 | 790 (≈ 359 µg/mL) | 100 (≈ 45.4 µg/mL) | 10 | – | Ratio [11]: 10; Ratio [12]: 10
6 | N[C@H]1[C@@H](O[C@H]2[C@H](O)[C@@H](O)[C@H](N)C[C@@H]2N)O[C@H](CO)[C@@H](O)[C@@H]1O | – | – | – | – | – | – | – | – | – | – | – | Active | Activity (Ribosome [14]): Active
7 | C[C@H](O)[C@H]1O[C@H](O[C@H]2[C@H](O)[C@@H](O)[C@H](NC(=O)[C@@H](O)CCN)C[C@@H]2N)[C@H](N)[C@@H](O)[C@@H]1O | – | – | – | – | – | – | – | – | – | – | – | Active | –
8 | GENTAMICIN [listing 2 of 2 here] | – | – | – | – | – | – | – | – | 6 | < 0.75 | – | – | –
9 | CN[C@@H]1[C@@H](O)[C@@H](O[C@@H]2[C@@H](O)[C@H](O[C@H]3O[C@H]([C@@H](C)O)[C@@H](O)[C@H](O)[C@H]3N)[C@@H](N)C[C@H]2N)OC[C@]1(C)O [GENETICIN] | – | – | – | – | – | 1300 | 0.0089 | – | 9 (≈ 4.47 µg/mL) | < 1.25 | – | – | CC50 at 72 h ([17]; HDF cells, read-out: LC50): 2000 µM
10 | C[C@H](O)[C@H]1O[C@H](O[C@H]2[C@H](O[C@@H]3O[C@H](CN)[C@@H](O)[C@H]3O)[C@@H](O)[C@H](N)C[C@@H]2N)[C@H](N)[C@@H](O)[C@@H]1O | 10 | 10 | 10 | 10 | 10 | 25800 | 1.13 | – | – | 42 (≈ 19.7 µg/mL) | 10 | – | –
11 | C[C@H](O)[C@H]1O[C@H](O[C@H]2[C@H](O)[C@@H](O)[C@H](N)C[C@@H]2N)[C@H](N)[C@@H](O)[C@@H]1O | – | – | – | – | – | – | – | – | – | – | – | Active | Activity (Ribosome [14]): Active
